Data taken from the M2OR odorant receptor database.
Substitutions are numbered along the chain they refer to.

Tests used:
Conditions in all cases: stereoisomer not certain
[1] = target: T1, OR6C65 (Homo sapiens) (UniProt A6NJZ3)
T1 sequence (whole entry): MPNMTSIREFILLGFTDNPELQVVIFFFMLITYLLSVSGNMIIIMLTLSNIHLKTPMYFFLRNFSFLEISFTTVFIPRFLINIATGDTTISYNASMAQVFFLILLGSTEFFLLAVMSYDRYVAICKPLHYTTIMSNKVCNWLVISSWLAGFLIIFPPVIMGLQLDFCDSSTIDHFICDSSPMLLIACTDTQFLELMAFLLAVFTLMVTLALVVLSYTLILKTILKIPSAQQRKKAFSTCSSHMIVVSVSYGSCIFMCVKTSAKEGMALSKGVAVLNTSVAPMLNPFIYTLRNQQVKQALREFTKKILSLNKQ
How it was run: (§1)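 Each receptor–molecule pair is labelled responsive or non-responsive (inactive) according to whether the original authors judged the measured signal statistically different from baseline. The data were taken from the main text and supplementary material of published papers and checked for typos and inconsistencies. Assay methods differed by source, with transient luciferase assays in mammalian cell lines being common.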

[2] = target: T2, OR6C68 (Homo sapiens) (UniProt A6NDL8)
T2 sequence (whole entry): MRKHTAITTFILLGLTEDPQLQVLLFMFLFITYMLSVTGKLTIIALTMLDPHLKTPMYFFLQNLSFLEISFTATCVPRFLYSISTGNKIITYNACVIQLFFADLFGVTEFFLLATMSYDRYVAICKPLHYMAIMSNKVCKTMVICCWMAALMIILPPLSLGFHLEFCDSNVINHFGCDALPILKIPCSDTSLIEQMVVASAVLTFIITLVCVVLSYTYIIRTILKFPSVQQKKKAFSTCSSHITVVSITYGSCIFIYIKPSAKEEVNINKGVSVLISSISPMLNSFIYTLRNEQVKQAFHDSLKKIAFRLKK
How it was run: as §1

[3] = target: T3, OR6C70 (Homo sapiens) (UniProt A6NIJ9)
T3 sequence (whole entry): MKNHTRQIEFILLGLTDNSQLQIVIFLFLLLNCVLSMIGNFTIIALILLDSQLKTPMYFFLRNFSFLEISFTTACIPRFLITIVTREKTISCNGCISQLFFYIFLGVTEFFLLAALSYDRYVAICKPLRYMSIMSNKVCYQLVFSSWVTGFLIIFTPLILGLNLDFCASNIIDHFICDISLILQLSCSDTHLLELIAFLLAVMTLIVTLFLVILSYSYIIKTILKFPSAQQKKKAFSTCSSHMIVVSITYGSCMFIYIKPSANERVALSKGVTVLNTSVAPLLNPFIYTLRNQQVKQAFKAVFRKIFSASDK
How it was run: as §1

[4] = target: T4, OR6C74 (Homo sapiens) (UniProt A6NCV1)
T4 sequence (whole entry): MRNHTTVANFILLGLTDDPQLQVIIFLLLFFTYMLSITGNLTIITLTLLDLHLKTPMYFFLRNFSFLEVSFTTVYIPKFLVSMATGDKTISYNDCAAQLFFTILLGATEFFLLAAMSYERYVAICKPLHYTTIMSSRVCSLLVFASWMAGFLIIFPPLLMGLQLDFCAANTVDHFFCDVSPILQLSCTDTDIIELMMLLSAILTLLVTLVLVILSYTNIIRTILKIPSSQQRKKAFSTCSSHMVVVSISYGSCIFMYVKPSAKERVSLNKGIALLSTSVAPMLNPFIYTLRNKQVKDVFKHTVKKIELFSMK
How it was run: as §1

[5] = target: T5, OR6C75 (Homo sapiens) (UniProt A6NL08)
T5 sequence (whole entry): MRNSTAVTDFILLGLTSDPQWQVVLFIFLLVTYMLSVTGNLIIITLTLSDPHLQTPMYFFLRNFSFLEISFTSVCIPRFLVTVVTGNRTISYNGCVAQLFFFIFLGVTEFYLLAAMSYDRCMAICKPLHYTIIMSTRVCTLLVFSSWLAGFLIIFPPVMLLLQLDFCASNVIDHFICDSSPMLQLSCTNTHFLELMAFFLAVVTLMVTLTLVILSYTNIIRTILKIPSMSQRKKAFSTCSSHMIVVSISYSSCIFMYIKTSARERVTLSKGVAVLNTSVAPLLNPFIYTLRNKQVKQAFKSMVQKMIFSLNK
How it was run: as §1

[6] = target: T6, OR6C76 (Homo sapiens) (UniProt A6NM76)
T6 sequence (whole entry): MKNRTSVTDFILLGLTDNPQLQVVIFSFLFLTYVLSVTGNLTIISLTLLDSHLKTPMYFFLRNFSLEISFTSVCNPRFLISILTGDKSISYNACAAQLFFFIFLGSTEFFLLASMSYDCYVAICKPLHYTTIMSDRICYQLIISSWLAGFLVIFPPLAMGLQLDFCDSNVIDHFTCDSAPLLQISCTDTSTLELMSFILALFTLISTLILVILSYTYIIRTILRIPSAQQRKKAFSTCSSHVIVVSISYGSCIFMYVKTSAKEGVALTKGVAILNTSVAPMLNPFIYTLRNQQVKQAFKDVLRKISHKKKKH
How it was run: as §1

[7] = target: T7, OR6F1 (Homo sapiens) (UniProt Q8NGZ6)
T7 sequence (whole entry): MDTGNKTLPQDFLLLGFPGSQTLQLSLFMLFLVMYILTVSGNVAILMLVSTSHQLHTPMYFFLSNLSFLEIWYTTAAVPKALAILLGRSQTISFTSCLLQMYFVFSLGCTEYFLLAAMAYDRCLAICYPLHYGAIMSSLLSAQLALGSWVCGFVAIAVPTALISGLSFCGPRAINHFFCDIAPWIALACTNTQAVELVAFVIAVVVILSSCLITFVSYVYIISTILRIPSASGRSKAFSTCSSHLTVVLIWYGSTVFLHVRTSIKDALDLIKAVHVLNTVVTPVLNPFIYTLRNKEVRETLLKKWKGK
How it was run: as §1

[8] = target: T8, OR6J1 (Homo sapiens) (UniProt Q8NGC5)
T8 sequence (whole entry): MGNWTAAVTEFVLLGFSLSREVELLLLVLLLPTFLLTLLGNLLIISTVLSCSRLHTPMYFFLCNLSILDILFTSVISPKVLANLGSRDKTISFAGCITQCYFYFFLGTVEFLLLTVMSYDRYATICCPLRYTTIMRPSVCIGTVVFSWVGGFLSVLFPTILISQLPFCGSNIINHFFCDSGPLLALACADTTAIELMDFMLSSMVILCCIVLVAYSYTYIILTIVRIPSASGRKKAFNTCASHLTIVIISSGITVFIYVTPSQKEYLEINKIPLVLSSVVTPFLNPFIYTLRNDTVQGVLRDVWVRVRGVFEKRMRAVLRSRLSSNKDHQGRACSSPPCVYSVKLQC
How it was run: as §1

[9] = target: T9, OR6K2 (Homo sapiens) (UniProt Q8NGY2)
T9 sequence (whole entry): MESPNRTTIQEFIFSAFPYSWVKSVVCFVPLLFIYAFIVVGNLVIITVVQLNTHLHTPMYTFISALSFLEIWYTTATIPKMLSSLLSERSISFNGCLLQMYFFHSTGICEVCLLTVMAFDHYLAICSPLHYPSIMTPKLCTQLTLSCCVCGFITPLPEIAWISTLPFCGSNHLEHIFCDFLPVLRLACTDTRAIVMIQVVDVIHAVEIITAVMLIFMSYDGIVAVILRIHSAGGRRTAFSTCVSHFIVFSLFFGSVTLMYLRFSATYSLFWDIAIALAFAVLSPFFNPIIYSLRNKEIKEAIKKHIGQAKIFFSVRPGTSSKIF
How it was run: as §1

[10] = test system: T10, OR6K3
T10 sequence (whole entry): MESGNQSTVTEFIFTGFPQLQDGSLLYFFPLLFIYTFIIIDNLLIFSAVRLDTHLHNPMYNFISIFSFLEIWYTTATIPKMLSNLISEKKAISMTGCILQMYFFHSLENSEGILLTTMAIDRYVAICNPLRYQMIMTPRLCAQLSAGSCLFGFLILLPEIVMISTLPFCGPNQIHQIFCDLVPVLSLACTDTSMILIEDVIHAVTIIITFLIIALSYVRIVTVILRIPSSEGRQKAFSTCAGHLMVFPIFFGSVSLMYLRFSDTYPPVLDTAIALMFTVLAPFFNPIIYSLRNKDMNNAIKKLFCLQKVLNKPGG
How it was run: as §1

[11] = target: T11, OR6K6 (Homo sapiens) (UniProt Q8NGW6)
T11 sequence (whole entry): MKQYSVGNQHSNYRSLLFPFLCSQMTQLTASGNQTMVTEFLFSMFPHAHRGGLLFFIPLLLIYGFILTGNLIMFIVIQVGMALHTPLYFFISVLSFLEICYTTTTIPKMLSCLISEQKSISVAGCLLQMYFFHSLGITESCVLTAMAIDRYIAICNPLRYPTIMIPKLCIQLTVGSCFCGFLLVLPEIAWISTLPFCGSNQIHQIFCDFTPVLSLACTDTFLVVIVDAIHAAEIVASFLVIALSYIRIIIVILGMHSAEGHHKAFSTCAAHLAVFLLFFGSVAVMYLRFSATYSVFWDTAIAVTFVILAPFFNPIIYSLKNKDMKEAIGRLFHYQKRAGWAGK
How it was run: as §1

[12] = target: T12, OR6M1 (Homo sapiens) (UniProt Q8NGM8)
T12 sequence (whole entry): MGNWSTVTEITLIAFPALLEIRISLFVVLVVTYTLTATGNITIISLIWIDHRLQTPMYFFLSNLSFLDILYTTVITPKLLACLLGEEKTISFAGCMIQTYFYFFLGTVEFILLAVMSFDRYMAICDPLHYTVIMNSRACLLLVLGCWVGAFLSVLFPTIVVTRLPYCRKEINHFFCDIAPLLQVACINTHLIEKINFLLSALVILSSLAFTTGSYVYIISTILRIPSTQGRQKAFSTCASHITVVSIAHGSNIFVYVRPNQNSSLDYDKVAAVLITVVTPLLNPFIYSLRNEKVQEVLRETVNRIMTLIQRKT
How it was run: as §1

[13] = test system: T13, OR6M1 R224C
T13 sequence (whole entry): T12 sequence (whole entry) with R224C
How it was run: as §1

[14] = test system: T14, OR6M1 T276K
T14 sequence (whole entry): T12 sequence (whole entry) with T276K
How it was run: as §1

[15] = target: T15, OR6N1 (Homo sapiens) (UniProt Q8NGY5)
T15 sequence (whole entry): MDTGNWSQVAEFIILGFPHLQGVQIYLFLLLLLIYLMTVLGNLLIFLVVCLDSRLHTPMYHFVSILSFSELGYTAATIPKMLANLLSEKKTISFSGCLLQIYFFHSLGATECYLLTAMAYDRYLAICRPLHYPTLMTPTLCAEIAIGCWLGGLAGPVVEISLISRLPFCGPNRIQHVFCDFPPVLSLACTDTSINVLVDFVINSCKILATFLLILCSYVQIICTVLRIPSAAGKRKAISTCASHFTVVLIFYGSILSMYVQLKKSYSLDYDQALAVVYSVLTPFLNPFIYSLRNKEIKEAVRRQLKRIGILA
How it was run: as §1

[16] = target: T16, OR6N2 (Homo sapiens) (UniProt Q8NGY6)
T16 sequence (whole entry): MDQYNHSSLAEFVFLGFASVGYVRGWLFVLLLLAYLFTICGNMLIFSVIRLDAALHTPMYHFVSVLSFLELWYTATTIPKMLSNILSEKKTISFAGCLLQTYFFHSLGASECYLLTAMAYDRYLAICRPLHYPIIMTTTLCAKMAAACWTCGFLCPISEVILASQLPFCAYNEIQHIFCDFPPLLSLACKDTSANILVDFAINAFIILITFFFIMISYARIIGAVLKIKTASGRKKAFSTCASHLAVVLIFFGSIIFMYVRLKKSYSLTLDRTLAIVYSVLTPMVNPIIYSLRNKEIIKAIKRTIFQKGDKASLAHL
How it was run: as §1

[17] = target: T17, OR6P1 (Homo sapiens) (UniProt Q8NGX9)
T17 sequence (whole entry): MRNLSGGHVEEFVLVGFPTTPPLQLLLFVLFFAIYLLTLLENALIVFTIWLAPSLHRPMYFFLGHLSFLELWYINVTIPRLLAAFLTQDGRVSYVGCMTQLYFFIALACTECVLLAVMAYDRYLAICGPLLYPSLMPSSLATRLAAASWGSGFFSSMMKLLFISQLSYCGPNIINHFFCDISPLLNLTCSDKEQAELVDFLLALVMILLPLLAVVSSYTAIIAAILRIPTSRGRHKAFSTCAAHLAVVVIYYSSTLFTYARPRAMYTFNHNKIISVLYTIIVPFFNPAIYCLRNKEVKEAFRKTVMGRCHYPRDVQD
How it was run: as §1

[18] = target: T18, OR6Q1 (Homo sapiens) (UniProt Q8NGQ2)
T18 sequence (whole entry): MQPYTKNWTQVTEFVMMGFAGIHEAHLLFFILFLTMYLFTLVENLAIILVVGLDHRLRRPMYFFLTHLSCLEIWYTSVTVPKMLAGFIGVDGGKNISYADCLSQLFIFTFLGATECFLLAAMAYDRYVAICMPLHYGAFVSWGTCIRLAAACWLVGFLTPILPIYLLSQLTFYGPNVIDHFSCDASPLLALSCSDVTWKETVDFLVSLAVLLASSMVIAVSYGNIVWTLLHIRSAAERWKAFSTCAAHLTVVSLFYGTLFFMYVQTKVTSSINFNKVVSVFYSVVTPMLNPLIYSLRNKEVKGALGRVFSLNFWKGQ
How it was run: as §1

[19] = target: T19, OR6J1 (Homo sapiens) (UniProt Q8NGC5); remark: listed apart in the source
T19 sequence (whole entry): T8 sequence (whole entry) with S250P
How it was run: as §1

[20] = target: T20, OR6K3 (Homo sapiens) (UniProt Q8NGY3)
T20 sequence (whole entry): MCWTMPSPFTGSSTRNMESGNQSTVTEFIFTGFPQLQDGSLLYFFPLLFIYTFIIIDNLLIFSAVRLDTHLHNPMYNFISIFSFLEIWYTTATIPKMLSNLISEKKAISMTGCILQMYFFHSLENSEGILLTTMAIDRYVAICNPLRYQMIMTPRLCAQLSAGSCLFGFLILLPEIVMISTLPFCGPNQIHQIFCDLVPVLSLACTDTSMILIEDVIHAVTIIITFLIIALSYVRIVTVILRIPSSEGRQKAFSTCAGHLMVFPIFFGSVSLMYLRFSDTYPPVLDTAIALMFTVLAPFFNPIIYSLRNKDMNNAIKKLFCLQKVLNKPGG
How it was run: as §1

Measured: odorant receptor agonist call;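 also: active if original authors judged signal statistically different from baseline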

Cc1cnc(C)c(C)n1
inactive: [1] | [2] | [3] | [4] | [5] | [6] | [7] | [8] | [9] | [10] | [11] | [12] | [13] | [14] | [15] | [16] | [17] | [18]

CC1CCCCCCCCCCCCC(=O)C1 (centres undefined)
inactive: [1] | [2] | [3] | [4] | [5] | [6] | [7] | [19] | [9] | [20] | [11] | [12] | [15] | [16] | [17] | [18]
